From ChEMBL document CHEMBL1773012, “Synthesis, spectral, crystal structure and in vitro antimicrobial evaluation of imidazole/benzotriazole substituted piperidin-4-one derivatives” (2011)
Values after ≈ are worked out from the molar mass of the structure shown. Active and inactive are the calls of the source. The rule behind the calls is not given here.

What was measured:
[1] = system: Salmonella typhi; assay: Antimicrobial activity against Salmonella typhi ATCC 25021 after 24 hrs by two fold serial dilution method; type: functional, Salmonella enterica subsp. enterica serovar Typhi; conditions: Salmonella enterica, ATCC 25021, 24 h
In short: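 Two-fold serial dilution in nutrient broth. Seeded broth was made from 24 h bacterial cultures on nutrient agar grown at 37 ± 1 °C, and the suspension was adjusted with sterile saline to 1×10⁴–10⁵ CFU. Compounds and reference drugs were tested at 200, 100, 50, 25, 12.5 and 6.25. Tubes were incubated in a BOD incubator, and the MIC was read visually after 24 h.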

[2] = system: Escherichia coli; assay: Antimicrobial activity against Escherichia coli ATCC 26032 after 24 hrs by two fold serial dilution method; type: functional; conditions: ATCC 26032, 24 h
In short: (§1)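 Nutrient broth two-fold serial dilution. Inoculum was seeded NB prepared from 24 h nutrient-agar cultures grown at 37 ± 1 °C and adjusted with sterile saline to 1×10⁴–10⁵ CFU. Compounds and reference drugs were tested at 200, 100, 50, 25, 12.5 and 6.25. Tubes were incubated in a BOD incubator, and MIC was read visually after 24 h.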

[3] = system: Klebsiella pneumoniae; assay: Antimicrobial activity against Klebsiella pneumoniae ATCC 16425 after 24 hrs by two fold serial dilution method; type: functional; in short: as §1
[4] = system: Bacillus subtilis; assay: Antimicrobial activity against Bacillus subtilis ATCC 530 after 24 hrs by two fold serial dilution method; type: functional; in short: as §1
[5] = system: Staphylococcus aureus; assay: Antimicrobial activity against Staphylococcus aureus ATCC 25930 after 24 hrs by two fold serial dilution method; type: functional; in short: as §1
[6] = system: Candida albicans; assay: Antimicrobial activity against Candida albicans ATCC 3430 by two fold serial dilution method; type: functional
In short: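 Sabouraud dextrose broth two-fold serial dilution. Cells or spores from 24 h to 7-day-old Sabouraud agar slant cultures were suspended in SDB. Test and reference agents were tested at 200, 100, 50, 25, 12.5 and 6.25. Tubes were incubated in a BOD incubator, with MIC read by visual observation.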

[7] = system: Rhizopus; assay: Antimicrobial activity against Rhizopus sp. ATCC 2842 after 72 to 96 hrs by two fold serial dilution method; type: functional
In short: (§2)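 Two-fold serial dilution in Sabouraud dextrose broth. Spores from 24 h to 7-day-old Sabouraud agar slant cultures were suspended in SDB. Compounds and reference drugs were tested at 200, 100, 50, 25, 12.5 and 6.25. Tubes were incubated in a BOD incubator, and MIC was recorded visually after 72–96 h.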

[8] = system: Aspergillus flavus; assay: Antimicrobial activity against Aspergillus flavus ATCC 525 after 72 to 96 hrs by two fold serial dilution method; type: functional; in short: as §2
[9] = system: Cryptococcus neoformans; assay: Antimicrobial activity against Cryptococcus neoformans ATCC 3235 after 72 to 96 hrs by two fold serial dilution method; type: functional; in short: as §2
[10] = system: Aspergillus niger; assay: Antimicrobial activity against Aspergillus niger ATCC 635 after 72 to 96 hrs by two fold serial dilution method; type: functional; in short: as §2

SMILES	MIC [1] [µg/mL]	MIC [2] [µg/mL]	MIC ([3]; ATCC 16425, 24 h) [µg/mL]	MIC ([4]; ATCC 530, 24 h) [µg/mL]	MIC ([5]; ATCC 25930, 24 h) [µg/mL]	MIC [6]	MIC [7] [µg/mL]	MIC [4]	MIC [8]	MIC [9] [µg/mL]	MIC [10]	MIC [3]	MIC [5]
CN[C@@H]1[C@H](O[C@H]2[C@H](O[C@H]3[C@H](O)[C@@H](O)[C@H](N=C(N)N)[C@@H](O)[C@@H]3N=C(N)N)O[C@@H](C)[C@]2(O)C=O)O[C@@H](CO)[C@H](O)[C@H]1O [STREPTOMYCIN]	50 (≈ 86 µM)	12.5 (≈ 21.5 µM)	25 (≈ 43 µM)	12.5 (≈ 21.5 µM)	50 (≈ 86 µM)								
CC1C(=O)C(C)C(c2cccc(F)c2)N(C(=O)Cn2ccnc2)C1c1cccc(F)c1 (centres undefined)	50 (≈ 118 µM)	200 (≈ 472 µM)	200 (≈ 472 µM)		50 (≈ 118 µM)	50 µg/mL (≈ 118 µM)	25 (≈ 59 µM)	inactive	inactive	6.25 (≈ 14.8 µM)	100 µg/mL (≈ 236 µM)		
CC(C)C1C(=O)CC(c2ccccc2)N(C(=O)Cn2ccnc2)C1c1ccccc1 (centres undefined)	25 (≈ 62.3 µM)	100 (≈ 249 µM)		12.5 (≈ 31.1 µM)	100 (≈ 249 µM)	100 µg/mL (≈ 249 µM)	50 (≈ 125 µM)		100 µg/mL (≈ 249 µM)	25 (≈ 62.3 µM)	12.5 µg/mL (≈ 31.1 µM)	inactive	
CC1C(=O)C(C)C(c2ccccc2)N(C(=O)Cn2ccnc2)C1c1ccccc1 (centres undefined)	100 (≈ 258 µM)	6.25 (≈ 16.1 µM)	100 (≈ 258 µM)	100 (≈ 258 µM)		inactive	200 (≈ 516 µM)		100 µg/mL (≈ 258 µM)	100 (≈ 258 µM)	100 µg/mL (≈ 258 µM)		inactive
CC1C(=O)C(C)C(c2cccc(F)c2)N(C(=O)Cn2nnc3ccccc32)C1c1cccc(F)c1 (centres undefined)		50 (≈ 105 µM)	25 (≈ 52.7 µM)	25 (≈ 52.7 µM)	50 (≈ 105 µM)	inactive	100 (≈ 211 µM)		200 µg/mL (≈ 421 µM)	100 (≈ 211 µM)	200 µg/mL (≈ 421 µM)		
CCC1C(=O)CC(c2ccccc2)N(C(=O)Cn2ccnc2)C1c1ccccc1 (centres undefined)	200 (≈ 516 µM)	50 (≈ 129 µM)	100 (≈ 258 µM)		200 (≈ 516 µM)	200 µg/mL (≈ 516 µM)	100 (≈ 258 µM)	inactive	200 µg/mL (≈ 516 µM)	50 (≈ 129 µM)	inactive		
C[C@@H]1[C@H](O)[C@@H](C)/C=C/C=C/C=C/C=C/C=C/C=C/C=C/[C@H](O[C@@H]2O[C@H](C)[C@@H](O)[C@H](N)[C@@H]2O)C[C@@H]2O[C@](O)(C[C@@H](O)C[C@@H](O)[C@H](O)CC[C@@H](O)C[C@@H](O)CC(=O)O[C@H]1C)C[C@H](O)[C@H]2C(=O)O [AMPHOTERICIN B]						25 µg/mL (≈ 27.1 µM)	25 (≈ 27.1 µM)		50 µg/mL (≈ 54.1 µM)	25 (≈ 27.1 µM)	50 µg/mL (≈ 54.1 µM)		
CC1C(=O)CC(c2ccccc2)N(C(=O)Cn2ccnc2)C1c1ccccc1 (centres undefined)	200 (≈ 536 µM)	100 (≈ 268 µM)	50 (≈ 134 µM)	25 (≈ 66.9 µM)	100 (≈ 268 µM)	100 µg/mL (≈ 268 µM)	100 (≈ 268 µM)		100 µg/mL (≈ 268 µM)	100 (≈ 268 µM)	200 µg/mL (≈ 536 µM)		
COc1ccc(C2C(C)C(=O)C(C)C(c3ccc(OC)cc3)N2C(=O)Cn2ccnc2)cc1 (centres undefined)	100 (≈ 223 µM)	25 (≈ 55.9 µM)	200 (≈ 447 µM)	50 (≈ 112 µM)	100 (≈ 223 µM)	6.25 µg/mL (≈ 14 µM)	100 (≈ 223 µM)		100 µg/mL (≈ 223 µM)	50 (≈ 112 µM)	inactive		
